ChEMBL document CHEMBL4823270, “A first-in-class anticancer dual HDAC2/FAK inhibitors bearing hydroxamates/benzamides capped by pyridinyl-1,2,4-triazoles” (Eur J Med Chem, 2021)
The source made the active and inactive calls. The calls are words filed in the database; no cut-off is given here.

Columns and labels:
[1] = molecular target: Histone deacetylase 1 (Homo sapiens, UniProt Q13547); assay: Inhibition of human full-length recombinant HDAC1 preincubated for 5 mins followed by HDAC substrate addition and further incubated for 45 mins by fluorescence microplate reader assay
[2] = molecular target: T1, Focal adhesion kinase 1 (Homo sapiens, UniProt Q05397); assay: Inhibition of FAK in human CAKI-1 cells assessed as reduction in FAK phosphorylation by Western blot analysis; assay type: cell-based
In short: (§1)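 40 μg protein (Bradford) resolved by SDS-PAGE, transferred to PVDF, blocked 1 h in milk or BSA. Primary antibody overnight, HRP secondary 1 h, ECL detection; β-actin as loading control.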
Target sequence in this assay (Q05397 2-1052 limits assumed): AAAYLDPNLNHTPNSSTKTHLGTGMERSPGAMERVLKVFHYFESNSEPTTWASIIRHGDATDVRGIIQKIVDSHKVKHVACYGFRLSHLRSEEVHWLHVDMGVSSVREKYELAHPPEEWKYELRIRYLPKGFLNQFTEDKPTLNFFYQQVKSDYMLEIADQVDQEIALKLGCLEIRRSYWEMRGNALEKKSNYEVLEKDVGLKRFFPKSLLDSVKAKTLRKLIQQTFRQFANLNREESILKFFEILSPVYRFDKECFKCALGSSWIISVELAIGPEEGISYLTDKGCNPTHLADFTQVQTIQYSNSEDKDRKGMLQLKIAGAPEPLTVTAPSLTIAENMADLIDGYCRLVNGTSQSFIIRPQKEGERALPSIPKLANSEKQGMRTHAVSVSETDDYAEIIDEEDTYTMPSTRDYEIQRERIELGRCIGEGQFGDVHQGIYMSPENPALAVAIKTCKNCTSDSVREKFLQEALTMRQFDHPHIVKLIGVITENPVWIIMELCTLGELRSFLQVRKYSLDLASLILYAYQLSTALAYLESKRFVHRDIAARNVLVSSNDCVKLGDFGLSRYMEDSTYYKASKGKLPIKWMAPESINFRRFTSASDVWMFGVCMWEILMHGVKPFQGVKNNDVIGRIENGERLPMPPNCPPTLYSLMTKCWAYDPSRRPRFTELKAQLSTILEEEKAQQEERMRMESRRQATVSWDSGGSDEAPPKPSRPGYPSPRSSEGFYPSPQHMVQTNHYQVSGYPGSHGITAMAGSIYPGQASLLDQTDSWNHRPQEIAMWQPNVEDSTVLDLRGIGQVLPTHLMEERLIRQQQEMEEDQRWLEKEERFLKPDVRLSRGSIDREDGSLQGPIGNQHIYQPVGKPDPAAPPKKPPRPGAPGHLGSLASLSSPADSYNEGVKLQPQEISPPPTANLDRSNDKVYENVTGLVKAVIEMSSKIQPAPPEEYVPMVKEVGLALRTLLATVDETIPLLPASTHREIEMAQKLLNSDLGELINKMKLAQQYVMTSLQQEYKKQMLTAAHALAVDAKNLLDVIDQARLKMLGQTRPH

[3] = molecular target: T1, Focal adhesion kinase 1; assay: Inhibition of FAK in human A498 cells assessed as reduction in FAK phosphorylation by Western blot analysis; assay type: cell-based; in short: as §1
Target sequence in this assay (Q05397 2-1052 limits assumed): as above

[4] = test system: A498; assay: Antiproliferative activity against human A498 cells assessed as cell growth inhibition incubated for 24 hrs by MTT assay; assay type: functional, cell-based; conditions: A498, 24 h
[5] = molecular target: T1, Focal adhesion kinase 1; assay: Inhibition of FAK (unknown origin) by FRET-based Z'-Lyte assay
In short: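 Recombinant FAK kinase activity measured with the FRET-based Z'-LYTE format; the same platform was used for a kinase panel (FAK, FLT, FRK, IGF-1R, BTK). IC50 values determined.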
Target sequence in this assay (Q05397 whole entry): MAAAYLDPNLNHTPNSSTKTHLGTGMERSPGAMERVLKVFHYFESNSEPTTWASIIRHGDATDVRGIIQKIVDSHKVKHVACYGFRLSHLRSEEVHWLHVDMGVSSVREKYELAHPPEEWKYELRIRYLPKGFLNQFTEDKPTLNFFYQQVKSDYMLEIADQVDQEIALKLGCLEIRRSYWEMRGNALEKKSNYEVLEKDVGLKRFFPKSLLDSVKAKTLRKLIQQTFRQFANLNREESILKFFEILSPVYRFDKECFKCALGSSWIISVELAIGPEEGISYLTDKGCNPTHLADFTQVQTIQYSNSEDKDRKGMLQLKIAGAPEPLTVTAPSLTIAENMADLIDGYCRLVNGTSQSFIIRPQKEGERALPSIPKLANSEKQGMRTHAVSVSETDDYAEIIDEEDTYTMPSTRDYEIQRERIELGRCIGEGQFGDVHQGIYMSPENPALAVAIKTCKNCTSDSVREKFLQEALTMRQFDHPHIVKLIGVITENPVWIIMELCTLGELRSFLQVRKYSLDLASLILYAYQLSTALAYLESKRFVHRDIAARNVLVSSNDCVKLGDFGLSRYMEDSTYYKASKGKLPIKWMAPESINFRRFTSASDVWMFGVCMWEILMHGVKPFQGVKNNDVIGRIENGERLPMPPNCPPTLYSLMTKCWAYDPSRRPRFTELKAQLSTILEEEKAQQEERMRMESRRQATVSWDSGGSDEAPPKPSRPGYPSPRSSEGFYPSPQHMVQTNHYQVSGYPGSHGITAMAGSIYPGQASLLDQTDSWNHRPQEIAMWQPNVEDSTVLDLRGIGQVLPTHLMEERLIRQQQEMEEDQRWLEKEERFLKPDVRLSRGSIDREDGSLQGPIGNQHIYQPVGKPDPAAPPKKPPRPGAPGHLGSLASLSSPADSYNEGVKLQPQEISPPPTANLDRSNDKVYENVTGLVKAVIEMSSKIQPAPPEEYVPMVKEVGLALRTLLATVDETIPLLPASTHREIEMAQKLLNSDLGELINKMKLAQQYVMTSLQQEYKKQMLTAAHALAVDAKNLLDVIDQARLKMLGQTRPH

[6] = test system: A498; assay: Growth inhibition of human A498 cells at 10 uM incubated for 24 hrs by MTT assay relative to control; assay type: functional; conditions: read-out: GI
In short: (§2)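 Cells seeded at 1 × 10^4 per well, cultured overnight, then exposed to 10 μM compound or DMSO (negative control) for 24 h. After a PBS wash, MTT (2 mg/ml) was added for 4 h at 37°C and formazan dissolved in DMSO. OD read at 570 nm. Growth inhibition = 1 − (OD treated/OD control); at least three independent experiments.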

[7] = test system: HT-29; assay: Growth inhibition of human HT-29 cells at 10 uM incubated for 24 hrs by MTT assay relative to control; assay type: functional; conditions: read-out: GI; in short: as §2
[8] = test system: CAKI-1; assay: Antiproliferative activity against human CAKI-1 cells assessed as cell growth inhibition incubated for 24 hrs by MTT assay; assay type: functional, cell-based; conditions: CAKI-1, 24 h
[9] = molecular target: T2, Histone deacetylase 2 (Homo sapiens, UniProt Q92769); assay: Inhibition of human full-length recombinant HDAC2 preincubated for 5 mins followed by HDAC substrate addition and further incubated for 45 mins by fluorescence microplate reader assay
[10] = molecular target: T3, Protein deacetylase HDAC6 (Homo sapiens, UniProt Q9UBN7); assay: Inhibition of human full-length recombinant HDAC6 preincubated for 5 mins followed by HDAC substrate addition and further incubated for 45 mins by fluorescence microplate reader assay
T3 sequence (Q9UBN7 whole entry): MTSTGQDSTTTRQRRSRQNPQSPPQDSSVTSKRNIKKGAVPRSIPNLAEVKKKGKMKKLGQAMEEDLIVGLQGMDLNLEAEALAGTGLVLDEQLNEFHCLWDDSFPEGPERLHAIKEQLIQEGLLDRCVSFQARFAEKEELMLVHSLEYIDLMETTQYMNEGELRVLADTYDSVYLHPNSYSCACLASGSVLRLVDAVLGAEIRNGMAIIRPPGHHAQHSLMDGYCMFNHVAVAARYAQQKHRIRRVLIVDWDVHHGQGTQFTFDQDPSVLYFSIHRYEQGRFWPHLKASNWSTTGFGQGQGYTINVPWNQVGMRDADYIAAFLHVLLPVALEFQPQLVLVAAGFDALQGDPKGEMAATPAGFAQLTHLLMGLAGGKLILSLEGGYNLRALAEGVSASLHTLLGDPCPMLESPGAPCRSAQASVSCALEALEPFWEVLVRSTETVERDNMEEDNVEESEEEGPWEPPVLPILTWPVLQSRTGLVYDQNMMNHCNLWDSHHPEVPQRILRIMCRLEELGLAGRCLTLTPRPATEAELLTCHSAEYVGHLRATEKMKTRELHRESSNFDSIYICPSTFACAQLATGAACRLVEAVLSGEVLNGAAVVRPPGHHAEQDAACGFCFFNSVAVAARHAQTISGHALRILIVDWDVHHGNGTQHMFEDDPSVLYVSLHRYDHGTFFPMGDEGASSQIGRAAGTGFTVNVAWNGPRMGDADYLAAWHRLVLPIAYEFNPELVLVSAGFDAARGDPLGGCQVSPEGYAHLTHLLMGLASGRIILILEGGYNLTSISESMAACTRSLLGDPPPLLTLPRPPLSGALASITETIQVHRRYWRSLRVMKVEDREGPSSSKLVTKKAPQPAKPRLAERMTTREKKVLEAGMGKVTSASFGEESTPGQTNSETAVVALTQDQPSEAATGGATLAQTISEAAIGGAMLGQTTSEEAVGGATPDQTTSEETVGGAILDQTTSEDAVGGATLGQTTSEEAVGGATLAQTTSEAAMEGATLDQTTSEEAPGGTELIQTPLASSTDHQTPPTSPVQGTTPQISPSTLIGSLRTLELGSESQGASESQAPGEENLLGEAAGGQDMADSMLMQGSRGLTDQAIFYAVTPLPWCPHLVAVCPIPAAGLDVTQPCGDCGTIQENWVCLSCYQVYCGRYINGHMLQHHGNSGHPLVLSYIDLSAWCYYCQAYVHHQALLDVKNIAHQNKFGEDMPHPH

[11] = test system: CAKI-1; assay: Growth inhibition of human CAKI-1 cells at 10 uM incubated for 24 hrs by MTT assay relative to control; assay type: functional; conditions: read-out: GI; in short: as §2
[12] = molecular target: Histone deacetylase 3 (Homo sapiens, UniProt O15379); assay: Inhibition of human full-length recombinant HDAC3 preincubated for 5 mins followed by HDAC substrate addition and further incubated for 45 mins by fluorescence microplate reader assay
[13] = test system: K562; assay: Growth inhibition of human K562 cells at 10 uM incubated for 24 hrs by MTT assay relative to control; assay type: functional; conditions: read-out: GI; in short: as §2
[14] = molecular target: T4, Histone deacetylase 8 (Homo sapiens, UniProt Q9BY41); assay: Inhibition of human full-length recombinant C-terminal His-tagged HDAC8 expressed in baculovirus infected Sf9 insect cells preincubated for 5 mins followed by HDAC substrate addition and further incubated for 45 mins by fluorescence microplate reader assay
T4 sequence (Q9BY41 whole entry): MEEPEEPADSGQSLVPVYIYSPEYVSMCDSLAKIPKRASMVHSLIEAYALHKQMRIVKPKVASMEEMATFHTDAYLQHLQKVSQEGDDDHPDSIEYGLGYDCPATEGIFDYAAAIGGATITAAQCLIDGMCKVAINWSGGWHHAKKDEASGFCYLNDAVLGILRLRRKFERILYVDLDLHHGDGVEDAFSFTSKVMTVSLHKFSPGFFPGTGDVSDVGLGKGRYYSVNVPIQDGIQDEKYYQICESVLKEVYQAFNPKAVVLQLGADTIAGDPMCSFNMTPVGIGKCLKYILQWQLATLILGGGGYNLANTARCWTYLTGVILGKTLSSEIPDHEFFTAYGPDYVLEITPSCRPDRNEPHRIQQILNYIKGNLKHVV

[15] = test system: KG-1; assay: Growth inhibition of human KG-1 cells at 10 uM incubated for 24 hrs by MTT assay relative to control; assay type: functional; conditions: KG-1, 24 h; in short: as §2
[16] = molecular target: T2, Histone deacetylase 2; assay: Inhibition of HDAC2 in human A498 cells assessed as reduction in HDAC2 expression by Western blot analysis; assay type: cell-based; in short: as §1
[17] = test system: HCT-116; assay: Growth inhibition of human HCT-116 cells at 10 uM incubated for 24 hrs by MTT assay relative to control; assay type: functional; conditions: read-out: GI; in short: as §2
[18] = molecular target: T2, Histone deacetylase 2; assay: Inhibition of HDAC2 in human CAKI-1 cells assessed as reduction in HDAC2 expression by Western blot analysis; assay type: cell-based; in short: as §1

Sequence of Histone deacetylase 3 (O15379 whole entry): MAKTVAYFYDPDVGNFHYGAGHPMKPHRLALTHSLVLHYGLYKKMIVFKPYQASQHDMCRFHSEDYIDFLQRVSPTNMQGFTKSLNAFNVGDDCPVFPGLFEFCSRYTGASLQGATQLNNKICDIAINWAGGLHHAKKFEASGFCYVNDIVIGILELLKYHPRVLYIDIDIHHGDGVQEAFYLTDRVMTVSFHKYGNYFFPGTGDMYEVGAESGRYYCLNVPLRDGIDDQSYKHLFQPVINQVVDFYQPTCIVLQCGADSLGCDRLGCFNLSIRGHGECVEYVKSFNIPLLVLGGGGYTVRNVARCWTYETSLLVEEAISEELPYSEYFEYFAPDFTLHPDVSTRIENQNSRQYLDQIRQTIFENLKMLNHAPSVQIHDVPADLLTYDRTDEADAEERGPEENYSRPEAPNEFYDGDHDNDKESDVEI
Sequence of Histone deacetylase 1 (Q13547 whole entry): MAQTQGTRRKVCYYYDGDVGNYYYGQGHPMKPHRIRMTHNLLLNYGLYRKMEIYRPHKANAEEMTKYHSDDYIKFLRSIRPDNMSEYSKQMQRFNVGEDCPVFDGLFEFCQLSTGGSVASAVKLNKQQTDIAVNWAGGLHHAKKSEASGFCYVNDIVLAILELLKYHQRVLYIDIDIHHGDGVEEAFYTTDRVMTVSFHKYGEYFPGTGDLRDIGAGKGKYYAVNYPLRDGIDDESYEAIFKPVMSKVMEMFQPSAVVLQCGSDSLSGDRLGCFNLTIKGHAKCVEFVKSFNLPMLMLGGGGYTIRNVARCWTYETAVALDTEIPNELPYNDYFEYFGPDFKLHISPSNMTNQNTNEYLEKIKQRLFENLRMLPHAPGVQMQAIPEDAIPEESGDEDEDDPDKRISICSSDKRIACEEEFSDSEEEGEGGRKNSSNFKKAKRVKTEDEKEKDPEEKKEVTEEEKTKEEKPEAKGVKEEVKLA
T2 sequence (Q92769 whole entry): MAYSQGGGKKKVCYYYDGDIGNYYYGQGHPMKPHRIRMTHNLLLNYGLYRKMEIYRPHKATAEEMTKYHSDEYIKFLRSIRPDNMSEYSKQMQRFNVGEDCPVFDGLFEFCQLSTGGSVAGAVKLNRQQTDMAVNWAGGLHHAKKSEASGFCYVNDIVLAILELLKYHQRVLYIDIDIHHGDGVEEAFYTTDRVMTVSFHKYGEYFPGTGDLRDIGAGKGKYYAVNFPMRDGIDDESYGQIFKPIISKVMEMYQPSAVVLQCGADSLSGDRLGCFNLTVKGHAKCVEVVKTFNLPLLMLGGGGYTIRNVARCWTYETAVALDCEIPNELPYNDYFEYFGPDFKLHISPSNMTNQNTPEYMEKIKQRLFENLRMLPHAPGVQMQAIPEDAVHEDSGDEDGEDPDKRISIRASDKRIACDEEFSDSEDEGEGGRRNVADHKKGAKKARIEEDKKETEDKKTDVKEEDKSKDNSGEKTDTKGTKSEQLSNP

| Structure (SMILES) | IC50 [1] | inhibition [2] | inhibition [3] | IC50 [4] | IC50 [5] | inhibition of growth at 10 µM [6] | inhibition of growth at 10 µM [7] | IC50 [8] | IC50 [9] | IC50 [10] | inhibition of growth at 10 µM [11] | IC50 [12] | inhibition of growth at 10 µM [13] | IC50 [14] | inhibition in vitro at 10 µM [15] | inhibition [16] | inhibition of growth at 10 µM [17] | inhibition [18] |
| --- | --- | --- | --- | --- | --- | --- | --- | --- | --- | --- | --- | --- | --- | --- | --- | --- | --- | --- |
| C=CCn1c(SCCCCCC(=O)Nc2ccccc2N)nnc1-c1ccncc1 | 31 µM | Active | Active | 1.19 µM | 14.3 nM | 97.7% | 95.5% | 1.34 µM | 1.4 µM | 9.79 µM | 95.4% | 11 µM | 86.4% | 5.86 µM | 94.2% | Active | 90.5% | Active |
| CCn1c(SCCCCCC(=O)NO)nnc1-c1ccncc1 | 76.3 µM | – | – | 149 µM | 124 nM | 5.26% | 9.15% | 112 µM | 28.9 µM | 270 µM | 2.06% | > 300 µM | 4.09% | > 300 µM | 17.3% | – | 21.4% | – |
| Nc1ccccc1NC(=O)c1ccc(CSc2nnc(-c3ccncc3)n2-c2ccccc2)cc1 | 22.1 µM | – | – | 6.19 µM | 96.1 nM | 72.5% | 37.9% | 8.35 µM | 8.39 µM | 9.63 µM | 66.9% | 113 µM | 19.6% | 5.32 µM | 47.3% | – | 45.4% | – |
| Cn1c(SCCCCCC(=O)O)nnc1-c1ccncc1 | 8.93 µM | – | – | 12.3 µM | 50.3 nM | 45.3% | 34.2% | 16.5 µM | 7.36 µM | 78.4 µM | 34.7% | 84.6 µM | 18.2% | 12 µM | 55.9% | – | 20.1% | – |
| Nc1ccccc1NC(=O)CCCCCSc1nnc(-c2ccncc2)n1-c1ccccc1 | 256 µM | – | – | 342 µM | 312 nM | 4.67% | 9.64% | 215 µM | 38.7 µM | 159 µM | 1.65% | > 300 µM | 15.1% | > 300 µM | 34.9% | – | 24.5% | – |
| Cn1c(SCCCCCC(=O)Nc2ccccc2N)nnc1-c1ccncc1 | 40.2 µM | – | – | 13.4 µM | 57.1 nM | 45.3% | 71.4% | 9.87 µM | 14.4 µM | 14.2 µM | 50.8% | 84.1 µM | 44.9% | 7.28 µM | 63.1% | – | 54.4% | – |
| Cn1c(SCc2ccc(C(=O)Nc3ccccc3N)cc2)nnc1-c1ccncc1 | 7.64 µM | – | – | 9.34 µM | 53.1 nM | 55.6% | 47.9% | 6.97 µM | 13 µM | 11 µM | 75.2% | 71.1 µM | 54.1% | 7.85 µM | 24.1% | – | 18% | – |
